ChEMBL document CHEMBL1149140, “Orally bioavailable competitive CCR5 antagonists” (J Med Chem, 2004)

What was measured:
[1] = target: T1, C-C chemokine receptor type 5 (Homo sapiens, UniProt P51681); assay: Rises in intracellular [Ca2+] levels by using [Ca2+] sensitive Fluo4 dye in C-C chemokine receptor type 5-transfected CHO cells.; format: functional, cell-based
Summary of the method: (§1)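 CCR5-transfected CHO cells were loaded with 4 µM Fluo4 for 1 h at 37 °C (HBSS, 20 mM HEPES pH 7.4, 0.1% BSA, 2.5 mM probenecid), then washed. Compound preincubated 2 h at room temperature. Baseline read 20 s on FLIPR, then MIP-1α added (final 10 nM) and recorded 3 min. IC50 from concentration-dependent reduction of Fmax−Fmin.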

[2] = target: T1, C-C chemokine receptor type 5; assay: Antagonistic activity against human C-C chemokine receptor type 5.; format: functional
Summary of the method: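 SPA radioligand binding using membranes from CHO cells transfected with human or cynomolgus CCR5. Buffer was 50 mM HEPES, 6 mM CaCl2, 12 mM MgCl2, 100 mM NaCl and 0.5% BSA. Incubated 2 h shaking at room temperature. Nonspecific binding defined with 100 nM unlabeled MIP-1α. IC50 reported.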

[3] = Mean residence time in monkeys; format: ADME, organism-based; conditions: simiiformes, in vivo
[4] = Oral bioavailability; format: ADME, organism-based; conditions: eutheria, in vivo
[5] = Cmax in rats at a dose of […] mg/kg; format: ADME, organism-based; conditions: rat, in vivo, 1 mg/kg
[6] = Tmax in monkeys; format: ADME; conditions: simiiformes, in vivo
[7] = AUC in monkeys at a dose of […] mg/kg; format: ADME, organism-based, Plasma; conditions: simiiformes, in vivo, 1 mg/kg
[8] = Mean residence time was determined; format: ADME, organism-based; conditions: in vivo
[9] = Cmax in monkeys at a dose of […] mg/kg; format: ADME, organism-based; conditions: simiiformes, in vivo, 1 mg/kg
Rattus norvegicus = assay: AUC in rats at a dose of […] mg/kg; format: ADME, organism-based, Plasma; conditions: in vivo, 1 mg/kg
[10] = Oral bioavailability in rat; format: ADME, organism-based; conditions: in vivo
[11] = (§2) Compound was evaluated for rises in intracellular [Ca2+] levels pre-incubation at 2.5 min in [Ca2+] Mobilization Assay; format: functional, cell-based
Summary of the method: (§3)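 Fluo4-loaded CCR5-transfected CHO cells on FLIPR. Baseline read 20 s, then compound added and monitored 2.5 min, then MIP-1α agonist (final 10 nM) added and fluorescence recorded 3 min. IC50 from inhibition of the MIP-1α-induced fluorescence rise.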

[12] = Compound was evaluated for rises in intracellular [Ca2+] levels pre-incubation at 2 hr in [Ca2+] Mobilization Assay; format: functional, cell-based; summary of the method: as §1
[13] = Compound was evaluated for rises in intracellular [Ca2+] levels by using [Ca2+] sensitive Fluo4 dye in CCR5-transfected CHO cells; format: functional, cell-based; summary of the method: as §1
[14] = Mean residence time in rat; format: ADME, organism-based; conditions: in vivo
[15] = target: CCR5 (Macaca fascicularis); assay: Antagonistic activity against cynomolgus monkey C-C chemokine receptor type 5
[16] = Tmax in rats; format: ADME, organism-based; conditions: rat, in vivo
Homo sapiens = organism: Homo sapiens; assay: as §2; format: functional, organism-based; summary of the method: as §3
[17] = Mean residence time in rats; format: ADME, organism-based; conditions: rat, in vivo

T1 sequence (P51681 whole entry): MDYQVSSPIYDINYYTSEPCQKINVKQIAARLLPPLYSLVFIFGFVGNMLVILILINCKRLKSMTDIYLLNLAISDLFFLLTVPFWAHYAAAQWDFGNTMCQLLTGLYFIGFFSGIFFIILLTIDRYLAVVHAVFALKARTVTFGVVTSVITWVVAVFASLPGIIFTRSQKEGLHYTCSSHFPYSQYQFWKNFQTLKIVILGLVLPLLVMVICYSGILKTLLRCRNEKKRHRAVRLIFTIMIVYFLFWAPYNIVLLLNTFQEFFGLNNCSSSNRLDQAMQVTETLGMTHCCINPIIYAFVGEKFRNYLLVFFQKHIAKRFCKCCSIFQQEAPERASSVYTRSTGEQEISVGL

Molecule `Cc1cccc(C)c1C(=O)N1CCC(C)(N2CCC(Nc3cccc4ccn(C)c34)CC2)CC1` has an IC50 [1] of 2170 nM and an IC50 [2] of 102 nM.

For `Cc1cccc(C)c1C(=O)N1CCC(C)(N2CCC(N(Cc3ccccc3)c3ccccc3)CC2)CC1`, the MRT [3] was 4.1 h, the bioavailability [4] was 4% and the Cmax [5] was 90 ng/mL. The Tmax [6] was 0.5 h, the AUG [7] was 33 ng·h/mL and the MRT [8] was 8.9 h. It also gave a Cmax [9] of 7 ng/mL, an AUG (Rattus norvegicus) of 569 ng·h/mL and a bioavailability [10] of 85%. It also gave an IC50 [11] of 200 nM.

In the case of `CN(C)C(=O)c1ccccc1C(=O)N1CCC(C)(N2CCC(N(c3ccccc3)c3ccccc3)CC2)CC1`, the IC50 [2] is reported as over 100 nM.

In the case of `Cc1cccc(C)c1C(=O)N1CCC(C)(N2CCC(N(Cc3ccccc3)Cc3ccccc3)CC2)CC1`, the IC50 [2] is reported as 75 nM.

For `Cc1cc[n+]([O-])c(C)c1C(=O)N1CCC(C)(N2CCC(N(Cc3ccccc3C#N)c3ccccc3)CC2)CC1`, the IC50 [1] was over 3000 nM and the IC50 [2] was 80 nM.

For `CC1(N2CCC(N(c3ccccc3)c3ccccc3)CC2)CCN(C(=O)C2CCCCC2)CC1`, the IC50 [1] was 580 nM and the IC50 [2] was 408 nM.

With `Cc1cc[n+]([O-])c(C)c1C(=O)N1CCC(C)(N2CCC(N(c3ccccc3)c3ccccc3)CC2)CC1` the IC50 [1] was 16 nM, the IC50 [12] was 16 nM and the IC50 [2] was 3.3 nM. For the same molecule, the IC50 [11] was 33 nM.

Work on `Cc1nc[n+]([O-])c(C)c1C(=O)N1CCC(C)(N2CCC(N(c3ccccc3)c3ccccc3)CC2)CC1` yielded an MRT [3] of 5.1 h, a bioavailability [4] of 58% and a Cmax [5] of 91 ng/mL. It also gave an AUG [7] of 1550 ng·h/mL, an MRT [8] of 6 h and a Cmax [9] of 91 ng/mL. It also gave an AUG (Rattus norvegicus) of 1030 ng·h/mL and a bioavailability [10] of 94%.

`Cc1cc[n+]([O-])c(C)c1C(=O)N1CCC(N2CCC(N(c3ccccc3)c3ccccc3)CC2)CC1` gave an IC50 [1] of 127 nM and an IC50 [2] of 9 nM.

For `COc1cccc(OC)c1C(=O)N1CCC(C)(N2CCC(N(c3ccccc3)c3ccccc3)CC2)CC1`, the IC50 [2] was 42 nM.

In the case of `Cc1ccnc(C)c1C(=O)N1CCC(C)(N2CCC(N(c3ccccc3)c3ccccc3)CC2)CC1`, the IC50 [11] is reported as 114 nM.

Work on `Cc1cccc(C)c1C(=O)N1CCC(C)(N2CCC(Nc3ccc(C(F)(F)F)cc3)CC2)CC1` yielded an IC50 [1] of 27.3 nM and an IC50 [2] of 0.8 nM.

`Cc1ccccc1C(=O)N1CCC(C)(N2CCC(N(c3ccccc3)c3ccccc3)CC2)CC1` gave an IC50 [1] of 67 nM and an IC50 [2] of 7.8 nM.

`Cc1cccc(C)c1C(=O)N1CCC(C)(N2CCC(Nc3ccc(-c4ccccc4)cc3)CC2)CC1` gave an IC50 [2] of 460 nM.

`CC1(N2CCC(N(c3ccccc3)c3ccccc3)CC2)CCN(C(=O)c2cccc3ccccc23)CC1` gave an IC50 [13] of 29.4 nM, an MRT [14] of 14.4 h and an IC50 [12] of 29 nM. It also gave a Cmax [9] of 70 ng/mL, an AUG (Rattus norvegicus) of 518 ng·h/mL and a bioavailability [10] of 100%. For the same molecule, the IC50 [11] was 610 nM.

Molecule `COc1cc(CN(c2ccccc2)C2CCN(C3(C)CCN(C(=O)c4c(C)cc[n+]([O-])c4C)CC3)CC2)cc(OC)c1OC` has an IC50 [2] of over 1000 nM.

In the case of `Cc1cccc(C)c1C(=O)N1CCC(C)(N2CCC(NCc3ccccc3)CC2)CC1`, the IC50 [1] is reported as over 1000 nM and the IC50 [2] is reported as over 1000 nM.

Molecule `Cc1cccc(C)c1C(=O)N1CCC(C)(N2CCC(N(Cc3ccccc3)c3ccc(Br)cc3)CC2)CC1` has an IC50 [1] of 15.6 nM, an IC50 [12] of 28 nM and an IC50 [2] of 2.3 nM. It also gave an IC50 [11] of 1450 nM.

`Cc1cccc(C)c1C(=O)N1CCC(C)(N2CCC(Nc3ccc4ccn(C)c4c3)CC2)CC1` showed an IC50 [1] of 1680 nM and an IC50 [2] of 91 nM.

Work on `Cc1cc(C)c(S(=O)(=O)N2CCC(C)(N3CCC(N(c4ccccc4)c4ccccc4)CC3)CC2)c(C)c1` yielded an IC50 [2] of 41 nM.

For `CC1(N2CCC(N(c3ccccc3)c3ccccc3)CC2)CCN(C(=O)c2c[nH]c3ccccc23)CC1`, the IC50 [1] was 283 nM and the IC50 [2] was 48 nM.

With `Cc1nc(-c2ccncc2)nc(C)c1C(=O)N1CCC(C)(N2CCC(N(c3ccccc3)c3ccccc3)CC2)CC1` the IC50 [1] was 30 nM, the bioavailability [4] was 57% and the Cmax [5] was 73 ng/mL. The IC50 [15] was 7.9 nM, the IC50 [12] was 24.6 nM and the MRT [8] was 5.8 h. It also gave an IC50 [2] of 2.8 nM, a Tmax [16] of 0.5 h and an AUG (Rattus norvegicus) of 513 ng·h/mL. For the same molecule, the IC50 [11] was 125 nM.

Molecule `Cc1nc(-c2ccccc2)nc(C)c1C(=O)N1CCC(C)(N2CCC(N(c3ccccc3)c3ccccc3)CC2)CC1` has a bioavailability [4] of 0%, an AUG [7] of 115 ng/mL/h and a Cmax [9] of 12 ng/mL. For the same molecule, the bioavailability [10] was 86%.

With `Cc1ncnc(C)c1C(=O)N1CCC(C)(N2CCC(N(c3ccccc3)c3ccccc3)CC2)CC1` the IC50 (Homo sapiens) was 28 nM and the IC50 [12] was 8 nM.

`Cc1cccc(C)c1C(=O)N1CCC(C)(N2CCC(Nc3ccccc3)CC2)CC1` gave an IC50 [2] of 100 nM.

Work on `Cc1cccc(C)c1C(=O)N1CCC(C)(N2CCC(N(c3ccccc3)c3ccccc3)CC2)CC1` yielded a bioavailability [4] of 0%, a Cmax [9] of 81 ng/mL and a Tmax [16] of 0.5 h. For the same molecule, the AUG (Rattus norvegicus) was 664 ng·h/mL, the bioavailability [10] was 62% and the IC50 [11] was 250 nM. For the same molecule, the MRT [17] was 6.9 h.
